# Reference: PubChem BioAssay AID624097 (The Scripps Research Institute Molecular Screening Center, 2012)
# “And” between values parts separate entries of the source, which are not always exact repeats. Identical values can stand only once. The source made the active and inactive calls.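 How the source made its calls: active means lowest compound dose that cuts the imipenem minimum inhibitory concentration fourfold is 10 µM or below; inactive means that dose above 10 µM or never reached.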
# System: not listed separately
# Test: growth inhibition synergy, IMP-1 E. coli with imipenem – E. coli BL21, powder samples, VIM-2 MBL inhibitor project, late-stage follow-up (AID 624097)
# Conditions: E. coli BL21 IMP-1, imipenem synergy, OD590, 18 h; measured here: max imipenem fold potentiation; stronger effect = higher value
# Procedure, shortened: (§1)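 Signal: turbidity by absorbance at 590 nm, MIC per CLSI / Test system: IMP-1-transformed E. coli BL21 bacteria / Also added: imipenem in two-fold dilution series / Times: ≥18 h growth at 37 °C, aerobic / Medium: Mueller-Hinton broth, cation-adjusted (CAMHB) / Dosing: compound two-fold dilutions in checkerboard grid versus imipenem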
row,Structure (SMILES),fold potentiation
1,CN1CCN(C(=O)CN2C(=O)/C(=C/c3c(Cl)ccc(Cl)c3Cl)SC2=S)CC1,8

# System: E. coli BL21 IMP-1, imipenem synergy, OD590, 18 h
# Test: as above
# Conditions: not given
# Procedure, shortened: as §1
row,Structure (SMILES),MIC
1,O=C(CN1C(=O)/C(=C/c2c(Cl)ccc(Cl)c2Cl)SC1=S)NCc1ccccn1,0.781 µM
2,CC(C)(C)OC(=O)N1CCN(NC(=O)CN2C(=O)/C(=C/c3c(Cl)ccc(Cl)c3Cl)SC2=S)CC1,3.12 µM
3,CN1CCN(NC(=O)CN2C(=O)/C(=C/c3c(Cl)cccc3Cl)SC2=S)CC1,25 µM (inactive) and 3.12 µM
4,CN1CCN(NC(=O)CN2C(=O)/C(=C/c3c(Cl)ccc(Cl)c3Cl)SC2=S)CC1,0.781 µM and 1.56 µM
5,CN1CCN(C(=O)CN2C(=O)/C(=C/c3c(Cl)ccc(Cl)c3Cl)SC2=S)CC1,0.781 µM
6,O=C(CN1C(=O)/C(=C/c2c(Cl)ccc(Cl)c2Cl)SC1=S)NN1CCNCC1,25 µM (inactive)
